Compound activity from PubChem BioAssay.
NALP3 yeast inh – blocks the NALP3 inflammasome reconstituted in yeast; Yeast reconstituted NLRP3/ASC/caspase-1, beta-gal luminescence, 24 h; AID 2825; hit rate 0.39% among 330,000; inhibition, % at 10 µM;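 active = inhibition of 50% or more; inactive = inhibition below 50%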;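 also: plate controls were induced DMSO wells for no effect and uninduced yeast grown without galactose for full effect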
PolyA inhibitor – yeast polyadenylation inhibition. S. cerevisiae SKY197-pL101 polyadenylation reporter, beta-gal luminescence; efflux-impaired pdr1/pdr3 knockout yeast; score 100 = 6 SD above DMSO. activity score, % at 12 µM. hit rate 0.02% among 300,000. AID 1875;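 active = lowest replicate activity score at least 50, where 100 means six control SD above control mean; inconclusive = lowest score under 50 but half or more replicates reach 50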;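 also: yeast exposed to compound for 9 h at 30 °C; higher score means more reporter readthrough which indicates perturbed polyadenylation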
Lmaj promast – inhibitors of Leishmania major promastigote growth. hit rate 9% among 200,000. Leishmania major promastigotes, resazurin fluorescence viability. inhibition, % at 10 µM. AID 1063;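 also: promastigotes grown with compound for 44 hours at 28 °C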
T cruzi inh – blocks replication of Trypanosoma cruzi; T. cruzi beta-gal in NIH3T3, luminescence, 90 h; inhibition, % (test concentration not listed); hit rate 1.4% among 300,000; AID 1885;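 active = mean inhibition across valid replicates above about 55%, limit read from the data; inconclusive = mean below that limit but half or more replicates reach it; inactive = mean below it, under half of replicates reach it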;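 also: signal also drops with host cell toxicity which is not excluded here; 0% = plate median of DMSO wells and 100% = zero luminescence signal; higher percent means less beta-gal luminescence so fewer parasites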
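Material: NIH/3T3 host cells with β-galactosidase reporter T. cruzi; Input: 5,000 host fibroblasts per well; Medium: DMEM, 2% fetal bovine serum; Compound: 50 nL DMSO compound solution per well; Schedule: 3 h host attachment, then at least 90 h co-culture; Detection: luminescent β-galactosidase signal after 60 min lysis.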
Calb FLC – C. albicans growth modulation with fluconazole; AID 1979; growth inhibition, % (concentration not given with the values); hit rate 0.57% among 300,000; C. albicans CaCi-2 + fluconazole, Alamar Blue growth, 48 h;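 active = growth inhibition above about 58% in most replicates, limit read from the data, passing the limit was not always enough; inconclusive = exactly half the replicates above a set limit; inactive = most replicates below a set limit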;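 also: all wells also contain fluconazole at 8 µg/ml as a sub-toxic cotreatment; 0% = median of DMSO wells and 100% = median of geldanamycin control wells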
NALP1 yeast inh – blocks the NALP1 inflammasome reconstituted in yeast | inhibition, % at 10 µM | hit rate 0.61% among 280,000 | S. cerevisiae NALP1/ASC/caspase-1 growth, X-gal OD620, 72 h | AID 2071; in the data active = inhibition mostly above about 24%, no sharp cut-off; inactive = mostly below about 32%
NALP3 yeast conf – confirmation of NALP3 inhibitors in yeast | inhibition, % at 10 µM | AID 435006 | shares compounds with NALP3 yeast inh | yeast expressing human NALP3, luminescence | hit rate 81% among 1,300; in the data active = inhibition above about 48%
Casp1-ASC yeast – counter-screen for NALP3 inhibitors: yeast caspase-1-ASC; shares compounds with NALP3 yeast inh; yeast expressing Caspase-1-ASC, luminescence counter screen; inhibition, % at 10 µM; hit rate 66% among 1,000; AID 488784
NALP3 yeast rt – confirmation retest of NALP3 inhibitors in yeast; shares compounds with NALP3 yeast inh; yeast expressing human NALP3, luminescence read-out; inhibition, % at 10 µM; hit rate 53% among 1,000; AID 488794
* = called active by the depositor; ? = inconclusive; · = no result shown. This is one part of a sample in which hits are shown more often than they occur. Rule as the data show it, unless noted: active = inhibition above about 50%; inactive = the rest.

SMILES	NALP3 yeast inh	PolyA inhibitor	Lmaj promast	T cruzi inh	Calb FLC	NALP1 yeast inh	NALP3 yeast conf	Casp1-ASC yeast	NALP3 yeast rt
CCCC(=O)NC(c1cccs1)c1cc([N+](=O)[O-])c2cccnc2c1O (stereo unspecified)	·	-13	-4	4	40	4	·	·	·
COc1ccc(NC(=O)CSc2nc(C)cs2)c(OC)c1	19	-8	2	-12	9	-2	·	·	·
Cc1ccc(-n2[nH]c(C)c(/C=N/Nc3ccc([N+](=O)[O-])cc3[N+](=O)[O-])c2=O)cc1C	17	?	-16	5	-8	8	·	·	·
O=C(CCNC(=O)c1ccc(Cl)cc1)Nc1ccccc1N1CCCC1	22	-3	·	-3	-3	·	·	·	·
Cc1ccc(S(=O)(=O)N/N=C\c2ccc3c(c2)OCO3)c(C)c1	19	-8	·	-10	6	10	·	·	·
CCN(CC)S(=O)(=O)c1ccc(C)c(NC(=O)COC(=O)CNC(=O)c2ccc(C(C)(C)C)cc2)c1	8	-10	-4	3	8	20	·	·	·
O=C(NC1CC1)c1c(O)c2ccccc2[nH]c1=O	69*	33	·	-11	7	28	75*	40	46
COc1cccc(N2CC(C(=O)Nc3nnc(SCC(=O)Nc4cc(C)on4)s3)CC2=O)c1 (stereo unspecified)	2	-2	-5	-8	-12	1	·	·	·
O=C(CCN1CCC(c2cccs2)=N1)c1cccs1	90*	40	·	0	-6	-4	90*	96*	87*
COCc1cc(Sc2ccc(OC)cc2)nc(-c2ccccc2)n1	17	-20	0	17	-8	-2	·	·	·
Cc1cc(C)c(NC(=O)C2CC(=O)N(C(C)C)C2)c(C)c1 (stereo unspecified)	11	0	·	-4	5	11	·	·	·
CC(C)(C)c1csc(NC(=O)c2ccccc2O)n1	55*	-64	·	-8	32	14	55*	59*	49
O=C(CCl)Nc1cc(-c2ccccc2)nn1-c1ccccc1	55*	-6	98*	13	66	77*	66*	78*	69*
O=C(NC1CC1)C1=C[C@H](C2CCCCC2)C[C@H](OCc2ccc(CO)cc2)O1	58*	-5	25	16	-13	8	60*	62*	46
O=C(C1CCN(S(=O)(=O)c2ccc(Br)s2)CC1)N1CCc2ccccc21	55*	-30	10	31	1	-1	64*	61*	43
O=C1Nc2ccc(Br)cc2C1(O)c1ccc(F)cc1 (stereo unspecified)	5	5	·	-8	3	15	·	·	·
CCOc1cc(/C=C\[N+](=O)[O-])ccc1OCC(=O)Nc1ccccc1C	58*	-61	71*	37	-10	0	25	·	·
CCOc1cc(C)c(S(=O)(=O)N2CCCC2)cc1C	83*	-23	-2	3	-1	39	80*	90*	81*
COc1ccc2sc(C)[n+](C)c2c1	21	-24	0	-8	11	12	·	·	·
Cc1ccc(OCCOCCN2CCN(C)CC2)c(C(C)(C)C)c1	3	-5	·	51	-13	28	·	·	·
Cc1cccc(C(=O)Nc2cccc(NC(=O)c3ccccc3)c2)c1	22	1	·	3	16	5	·	·	·
Nc1c2c(=O)oc(-c3ccccc3)cc2nn1-c1ccccc1	51*	-15	46	3	-3	-4	68*	54*	25
COc1ccc(C(=O)/C=C2/C(=O)Nc3ccccc32)c(OC)c1	69*	7	·	9	16	-50	82*	76*	80*
COC(=O)c1ccc(CNCC(O)COc2ccc(-c3ccccc3)cc2)cc1 (stereo unspecified)	39	8	·	33	-11	24	·	·	·
O=C(CN1CCN(c2ccccc2)CC1)N1CCc2ccccc21	14	20	·	8	-12	8	·	·	·
SMILES	NALP3 yeast inh	PolyA inhibitor	Lmaj promast	T cruzi inh	Calb FLC	NALP1 yeast inh	NALP3 yeast conf	Casp1-ASC yeast	NALP3 yeast rt
Nc1nc(SCC(=O)Nc2cccc(F)c2)n[nH]1	-1	·	·	·	·	·	·	·	·
CC(C)COc1ncnc2c1sc1nc3c(cc12)COC(C)(C)C3	18	-8	·	-16	-3	7	·	·	·
C[n+]1ccc(/C=N/Nc2nc(Cl)c(C#N)c(Cl)c2Cl)cc1	37	-25	1	-12	30	-20	·	·	·
CS(=O)(=O)Nc1ccc(C(=O)NCCSC2CCCCC2)cc1	8	16	-3	-13	-3	18	·	·	·
O=C(Nc1ccc(F)cc1)C1(S(=O)(=O)c2ccc(Cl)cc2)CC1	55*	28	·	-15	-3	18	75*	48	42
CN(CC(=O)N1CCc2ccccc2C1)c1ccccc1	55*	-14	·	-8	-3	30	43	45	55*
Cn1c(-c2ccc(F)cc2)cnc1NCc1ccccc1	32	17	28	-3	6	39	·	·	·
O=C(COc1ccccc1)NCC(c1ccco1)N1CCN(c2ccccc2)CC1 (stereo unspecified)	-21	4	·	-3	4	·	·	·	·
COC(CNC(=O)C1CCN(C(=O)c2cc3oc(C)cc3n2Cc2c(F)cccc2Cl)CC1)OC	9	-8	9	10	3	-4	·	·	·
Nc1c(-c2cccc(Cl)c2)cnn1-c1cccc(C(F)(F)F)c1	54*	0	-9	15	-28	23	73*	65*	50*
COc1cc(OC)cc(-c2cc3cc4c(cc3cn2)OCO4)c1	56*	·	·	·	·	·	56*	50	43
CCOc1ccc(C(C(=O)NC2CCCC2)N(Cc2ccccc2)C(=O)c2nsc(Cl)c2Cl)cc1 (stereo unspecified)	12	14	27	43	35	36	·	·	·
CCN(CC)S(=O)(=O)c1cccc(NC(=O)c2ccc(Br)cc2)c1	28	-34	-1	17	1	-4	·	·	·
Cc1ccc(C)c(Oc2nnnn2-c2ccccc2)c1	-108	-3	-2	-4	-14	3	-5	·	·
CC1(C)CC(=O)/C(=C\c2cccc([N+](=O)[O-])c2)C(C)(C)N1	59*	6	100*	5	23	67*	55*	23	37
O=C(Nc1ccccc1)C1C(c2ccccc2)C1(Cl)Cl (stereo unspecified)	59*	2	·	-5	-10	9	72*	64*	60*
CCN=C1SC(CC(=O)Nc2sc(C)c(C)c2C(=O)OC)C(=O)N1CC (stereo unspecified)	56*	-4	9	12	11	9	64*	64*	52*
O=C(NC(=S)Nc1ccccc1F)C1CCCCC1	52*	-24	·	8	-16	20	72*	72*	63*
CCCCCCCCNc1ncnc2ccccc12	82*	-26	77*	26	76*	19	76*	80*	79*
CCN(CC)c1ncnc2sc3c(c12)CCC3	61*	-41	-4	9	8	16	64*	67*	57*
